Values after ≈ are worked out from the molar mass of the structure shown. Values joined by “and” are separate entries in the source; they are usually repeats but may differ in a detail not shown here. Equal values may be shown once. Read-outs that look alike come from different tables or passages of the source.
Columns and labels:
[1] = Desorption kinetics of bisphenols from bisphenol-attached PVC microplastics; type: physicochemical
Procedure, shortened: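 Bisphenol-loaded PVC from the adsorption step was placed in water or simulated intestinal fluid (NaCl 0.12 M, Na2CO3 0.02 M, sodium taurocholate 15.5 mM) in sealed 1 L glass bottles. Bottles were agitated rotationally at 200 rpm in an oil bath. Bisphenol was measured in filtered supernatant at intervals from 0 to 75 h. Run in triplicate.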

[2] = test system: human breast adenocarcinoma cells, MCF-7; assay: cells; type: cell-based; details: for Cytotoxicity (proliferation reduction), MCF-7: high concentration (2 mg L^−1)
Desorption isotherms = type: physicochemical
[3] = test system: grass carp hepatocyte cell line, L8824; assay: cells; type: cell-based; details: for Cytotoxicity (proliferation reduction), L8824: high concentration (2 mg L^−1)
[4] = Adsorption of bisphenols onto PVC microplastics; type: physicochemical; details: 1.5 g PVC microplastics in 1 L, 48 h, room temperature
Procedure, shortened: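 Each bisphenol was dissolved in ethanol, then diluted in a 1 L glass bottle to initial concentrations of 0 to 1.0 mg L-1. PVC microplastics were added, and bottles were shaken at 200 rpm until adsorption equilibrium. Supernatants were filtered through a glass microfiber filter before bisphenol quantification. Run in triplicate.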

[5] = water, ref Wu et al.^3; cited from earlier work
[6] = type: physicochemical; details: high concentration (2 mg L^−1)
[7] = Physicochemical properties of the five bisphenols; details: calculated from log Kow and pKa
[8] = calculated for concentration desorbed in warm-I
[9] = calculated for concentration desorbed in water
[10] = read-out: IC50 to L8824, 72 h exposure, 291 K, MTT
[11] = read-out: IC50 to MCF-7, 72 h exposure, 311 K, MTT

SMILES	Fslow, slow fraction ([1]; cold-I, pH 7.5, 291 K)	krap, rapid desorption rate constant ([1]; cold-I, pH 7.5, 291 K)	kslow, slow desorption rate constant ([1]; cold-I, pH 7.5, 291 K)	kvs, very slow desorption rate constant ([1]; cold-I, pH 7.5, 291 K)	Fslow, slow fraction ([1]; warm-I, pH 6.5, 311 K)	Fvs, very slow fraction ([1]; warm-I, pH 6.5, 311 K)	krap, rapid desorption rate constant ([1]; warm-I, pH 6.5, 311 K)	kslow, slow desorption rate constant ([1]; warm-I, pH 6.5, 311 K)	kvs, very slow desorption rate constant ([1]; warm-I, pH 6.5, 311 K)	Fslow, slow fraction ([1]; water, pH 7.0, 291 K)	Fvs, very slow fraction ([1]; water, pH 7.0, 291 K)	krap, rapid desorption rate constant ([1]; water, pH 7.0, 291 K)	kslow, slow desorption rate constant ([1]; water, pH 7.0, 291 K)	kvs, very slow desorption rate constant ([1]; water, pH 7.0, 291 K)	kFd, Freundlich constant for desorption (Desorption isotherms; warm-I (Table 2)) [mg^−1/n·L^−1/n·g^−1]	n, surface heterogeneity constant (desorption) (Desorption isotherms; warm-I (Table 2))	kFd, Freundlich constant for desorption (Desorption isotherms; water (Table 2)) [mg^−1/n·L^−1/n·g^−1]	IC50 [3, 10] [µM]	amount of bisphenol adsorbed on the PVC [4] [mg/g]	kFa, Freundlich constant for adsorption [5] [mg^−1/n·L^−1/n·g^−1]	further results
CCC(C)(c1ccc(O)cc1)c1ccc(O)cc1 [BPB, bisphenol B]	0.456±0.005	0.864±0.209 10^-2 h^-1	10.80±0.737 10^-4 h^-1	7.718±0.488 10^-5 h^-1	0.308±0.003	0.010±0.001	2.479±0.452 10^-2 h^-1	18.90±2.818 10^-4 h^-1	<0.01 10^-5 h^-1	0.293±0.006	0.046±0.002	0.777±0.285 10^-2 h^-1	6.751±0.274 10^-4 h^-1	6.992±0.534 10^-5 h^-1	0.428	1.179	1.542	9.67 ± 0.92	0.23	1.182	Fvs, very slow fraction ([1]; cold-I, pH 7.5, 291 K): 0.059±0.001; IC50 ([2]; Homo sapiens, MCF7, 72 h, read-out: IC50 to MCF-7, 72 h exposure, 311 K, MTT): 21.6 µM and 5.25 µg/mL; Cytotoxicity (proliferation reduction), MCF-7 [2, 8]: 29.53%; Cytotoxicity (proliferation reduction), MCF-7 [2, 9]: 18.79%; HI, hysteresis index (Desorption isotherms; warm-I): <0; HI, hysteresis index (Desorption isotherms; water): 0.304; n, surface heterogeneity constant (desorption) (Desorption isotherms; water (Table 2)): 1.237; IC50 ([3]; Hepatocyte, 72 h, read-out: IC50 to L8824, 72 h exposure, 291 K, MTT): 2.34 ± 0.23 µg/mL; Cytotoxicity (proliferation reduction), L8824 [3, 8]: 36.95%; Cytotoxicity (proliferation reduction), L8824 [3, 9]: 26.25%; n, surface heterogeneity constant (adsorption) [5]: 1.16
Oc1ccc(Cc2ccc(O)cc2)cc1 [BPF, bisphenol F]	0.335±0.002	0.662±0.241 10^-2 h^-1	6.906±0.579 10^-4 h^-1	2.367±0.112 10^-5 h^-1	0.308±0.003	0.005±0.001	1.744±0.373 10^-2 h^-1	9.877±1.415 10^-4 h^-1	5.778±0.325 10^-5 h^-1	0.371±0.004	0.051±0.002	0.619±0.179 10^-2 h^-1	6.659±0.441 10^-4 h^-1	<0.01 10^-5 h^-1	0.388	1.186	0.720	11.3 ± 2.12	0.16	0.575	desorbed concentration, Warm-I [6]: 0.59 mg/L; IC50 to MCF-7 ([2]; 72 h exposure, 311 K, MTT): 6.39 ± 0.34 µg/mL (≈ 31.9 µM); Cytotoxicity (proliferation reduction), MCF-7 [2, 8]: 26.54%; Cytotoxicity (proliferation reduction), MCF-7 [2, 9]: 20.83%; IC50 [2, 11]: 31.9 ± 1.69 µM; HI, hysteresis index (Desorption isotherms; warm-I): <0; HI, hysteresis index (Desorption isotherms; water): 0.252; n, surface heterogeneity constant (desorption) (Desorption isotherms; water (Table 2)): 1.594; IC50 to L8824 ([3]; 72 h exposure, 291 K, MTT): 2.26 ± 0.43 µg/mL (≈ 11.3 µM); Cytotoxicity (proliferation reduction), L8824 [3, 8]: 33.24%; Cytotoxicity (proliferation reduction), L8824 [3, 9]: 27.15%; log Dow [7]: 2.80; n, surface heterogeneity constant (adsorption) [5]: 1.13
O=S(=O)(c1ccc(O)cc1)c1ccc(O)cc1 [BPS, bisphenol S]	0.383±0.001	0.587±0.228 10^-2 h^-1	7.612±0.336 10^-4 h^-1	12.03±0.685 10^-5 h^-1	0.325±0.005	<0.001	1.497±0.391 10^-2 h^-1	10.00±1.191 10^-4 h^-1	11.338±0.322 10^-5 h^-1	0.410±0.007	0.028±0.002	0.580±0.174 10^-2 h^-1	6.789±0.198 10^-4 h^-1	<0.01 10^-5 h^-1	0.341	1.207	0.602	35.9 ± 6.01	0.15	0.503	Fvs, very slow fraction ([1]; cold-I, pH 7.5, 291 K): 0.085±0.002; IC50 to MCF-7 ([2]; 72 h exposure, 311 K, MTT): 14.50 ± 1.95 µg/mL (≈ 57.9 µM); IC50 [2, 11]: 57.9 ± 7.76 µM; IC50 to L8824 ([3]; 72 h exposure, 291 K, MTT): 8.98 ± 1.51 µg/mL (≈ 35.9 µM); n, surface heterogeneity constant (adsorption) [5]: 1.15
